Data as given in ChEMBL document CHEMBL4316592, “Synthesis of new derivatives of boehmeriasin A and their biological evaluation in liver cancer” (Eur J Med Chem, 2019).
Activity calls are given as the source filed them. The calls are words filed in the database; no cut-off is given here.

Key:
Mahlavu [1] = test: Cell cycle arrest in human Mahlavu cells assessed as accumulation of cells at G2/M phase at 1 uM after 48 hrs by propidium iodide staining-based flow cytometric analysis (reference value: 22.3%); format: functional
Mahlavu [2] = test: Cytotoxicity against human Mahlavu cells after 24 hrs by RTCA analysis; format: functional, cell-based
Method in brief: (§1)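 xCELLigence impedance real-time growth assay. Huh7 (2000) or Mahlavu (1000) cells plated, treated after 24 h at log phase with a 2-fold dilution series (4 steps) from a top concentration of 1. Cell index recorded every 10 min for 24 h, then every 30 min. Growth inhibition normalized to DMSO; IC50 taken at 24, 48, 72 h.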

Huh-7 [3] = test: Down-regulation of CDK2 protein expression in human HuH7 cells at 1 uM after 24 to 72 hrs by Western blot analysis; format: functional, cell-based
MCF-10A = test: Cytotoxicity against human MCF10A cells after 72 hrs by SRB assay; format: cell-based
Mahlavu [4] = test: Cell cycle arrest in human Mahlavu cells assessed as accumulation of cells at G1 phase at 1 uM after 48 hrs by propidium iodide staining-based flow cytometric analysis (reference value: 43.5%); format: functional
Mahlavu [5] = test: Induction of apoptosis in human Mahlavu cells assessed as late apoptotic cells at 1 uM after 24 hrs by Annexin V-FITC/propidium iodide staining-based flow cytometric analysis (reference value: 1.28%); format: functional
Huh-7 [6] = test: Induction of apoptosis in human HuH7 cells assessed as early apoptotic cells at 1 uM after 48 hrs by Annexin V-FITC/propidium iodide staining-based flow cytometric analysis (reference value: 0.02%); format: functional
Huh-7 [7] = test: Cell cycle arrest in human HuH7 cells assessed as accumulation of cells at S phase at 1 uM after 72 hrs by propidium iodide staining-based flow cytometric analysis (reference value: 15.5%); format: functional
Huh-7 [8] = test: Down-regulation of CDK1 protein expression in human HuH7 cells at 1 uM after 24 to 72 hrs by Western blot analysis; format: functional, cell-based
Huh-7 [9] = test: Cell cycle arrest in human HuH7 cells assessed as accumulation of cells at S phase at 1 uM after 24 hrs by propidium iodide staining-based flow cytometric analysis (reference value: 14.2%); format: functional
Mahlavu [10] = test: Modulation of SAPK/JNK phosphorylation at Thr183/Tye185 residues in human Mahlavu cells at 1 uM after 24 to 72 hrs by Western blot analysis; format: cell-based
Huh-7 [11] = test: Cell cycle arrest in human HuH7 cells assessed as accumulation of cells at G2/M phase at 1 uM after 48 hrs by propidium iodide staining-based flow cytometric analysis (reference value: 33.5%); format: functional
Huh-7 [12] = test: Cytotoxicity against human HuH7 cells after 24 hrs by RTCA analysis; format: functional, cell-based; settings: Huh-7, 24 h; method in brief: as §1
Mahlavu [13] = test: Cell cycle arrest in human Mahlavu cells assessed as accumulation of cells at subG1 phase at 1 uM after 24 hrs by propidium iodide staining-based flow cytometric analysis (reference value: 18.3%); format: functional
Mahlavu [14] = test: Induction of apoptosis in human Mahlavu cells assessed as apoptotic body formation at 1 uM by Hoechst staining-based assay; format: functional, cell-based
Huh-7 [15] = test: Induction of apoptosis in human HuH7 cells assessed as late apoptotic cells at 1 uM after 72 hrs by Annexin V-FITC/propidium iodide staining-based flow cytometric analysis (reference value: 2.34%); format: functional
Huh-7 [16] = test: Induction of apoptosis in human HuH7 cells assessed as viable cells at 1 uM after 24 hrs by Annexin V-FITC/propidium iodide staining-based flow cytometric analysis (reference value: 97.30%); format: functional; settings: Huh-7, 24 h, read-out: Activity
Mahlavu [17] = test: Down-regulation of cyclin-B1 protein expression in human Mahlavu cells at 1 uM after 24 to 72 hrs by Western blot analysis; format: functional, cell-based
[18] = molecular target: T1, Mitogen-activated protein kinase kinase kinase 5 (Homo sapiens) (UniProt Q99683); test: Inhibition of ASK1 Ser-966 phosphorylation in human Mahlavu cells at 1 uM after 24 to 72 hrs by Western blot analysis; format: cell-based
T1 sequence (whole entry): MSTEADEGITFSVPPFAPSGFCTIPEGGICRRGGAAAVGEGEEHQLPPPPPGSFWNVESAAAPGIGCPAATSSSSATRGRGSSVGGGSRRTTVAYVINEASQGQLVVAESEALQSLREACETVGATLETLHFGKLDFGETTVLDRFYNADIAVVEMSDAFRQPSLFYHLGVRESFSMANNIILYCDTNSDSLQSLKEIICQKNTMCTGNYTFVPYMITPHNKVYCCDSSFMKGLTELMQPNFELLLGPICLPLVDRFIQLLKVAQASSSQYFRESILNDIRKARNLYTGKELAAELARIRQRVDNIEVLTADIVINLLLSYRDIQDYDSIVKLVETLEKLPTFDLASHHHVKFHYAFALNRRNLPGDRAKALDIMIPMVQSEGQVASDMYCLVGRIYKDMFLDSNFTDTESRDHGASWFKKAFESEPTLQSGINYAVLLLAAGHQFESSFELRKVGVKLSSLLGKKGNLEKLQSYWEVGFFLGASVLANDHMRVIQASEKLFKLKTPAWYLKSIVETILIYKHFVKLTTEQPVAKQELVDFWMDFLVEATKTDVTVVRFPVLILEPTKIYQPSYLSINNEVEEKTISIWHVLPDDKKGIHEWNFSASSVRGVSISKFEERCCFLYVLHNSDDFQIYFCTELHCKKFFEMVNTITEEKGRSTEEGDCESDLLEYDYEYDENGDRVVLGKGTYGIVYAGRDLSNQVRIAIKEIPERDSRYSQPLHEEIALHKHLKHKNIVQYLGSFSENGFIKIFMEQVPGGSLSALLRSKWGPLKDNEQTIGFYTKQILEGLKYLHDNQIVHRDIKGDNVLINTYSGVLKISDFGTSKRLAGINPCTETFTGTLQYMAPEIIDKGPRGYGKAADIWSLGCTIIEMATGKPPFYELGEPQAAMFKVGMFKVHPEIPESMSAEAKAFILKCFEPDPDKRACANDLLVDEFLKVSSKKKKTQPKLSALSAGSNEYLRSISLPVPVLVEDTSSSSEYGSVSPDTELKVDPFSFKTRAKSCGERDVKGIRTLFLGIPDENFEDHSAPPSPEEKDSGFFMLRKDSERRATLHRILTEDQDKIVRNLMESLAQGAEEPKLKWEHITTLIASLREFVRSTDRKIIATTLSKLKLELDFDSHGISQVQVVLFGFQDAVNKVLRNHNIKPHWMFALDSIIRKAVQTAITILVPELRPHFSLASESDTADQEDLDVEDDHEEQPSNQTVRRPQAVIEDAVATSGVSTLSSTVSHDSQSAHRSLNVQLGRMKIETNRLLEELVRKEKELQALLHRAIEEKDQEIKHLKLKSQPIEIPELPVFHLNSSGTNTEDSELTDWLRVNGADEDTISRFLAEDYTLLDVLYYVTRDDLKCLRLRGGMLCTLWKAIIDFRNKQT

Huh-7 [19] = test: Cell cycle arrest in human HuH7 cells assessed as accumulation of cells at G1 phase at 1 uM after 48 hrs by propidium iodide staining-based flow cytometric analysis (reference value: 44.2%); format: functional
Huh-7 [20] = test: Induction of apoptosis in human HuH7 cells assessed as necrotic cells at 1 uM after 48 hrs by Annexin V-FITC/propidium iodide staining-based flow cytometric analysis (reference value: 0.02%); format: functional

inhibition [18]	SMILES	Activity (Mahlavu [1]) [%]	IC50 (Mahlavu [2]) [nM]	Activity (Huh-7 [3])	IC50 (MCF-10A) [nM]	Activity (Mahlavu [4]) [%]	Activity (Mahlavu [5]) [%]	Activity (Huh-7 [6]) [%]	Activity (Huh-7 [7]) [%]	Activity (Huh-7 [8])	Activity (Huh-7 [9]) [%]	Activity (Mahlavu [10])	Activity (Huh-7 [11]) [%]	IC50 (Huh-7 [12]) [nM]	Activity (Mahlavu [13]) [%]	Activity (Mahlavu [14])	Activity (Huh-7 [15]) [%]	viability at 1 µM (Huh-7 [16]) [%]	Activity (Mahlavu [17])	Activity (Huh-7 [19]) [%]	other results
Active	COc1ccc2c3c(c4cc(OC)c(OC)cc4c2c1)CN1CCCC[C@@H]1C3	16.6	200	Active	140	44.6	5.08	0.18	8.7	Active	15.9	Active	24.4	1400	15	Active	16.15	98.9	Active	54.6	Activity (Huh-7 [20]): 0.07%
Active	COc1ccc2c3c(c4cc(OC)c(OC)cc4c2c1)CN1CCCCC1C3O (racemic)	32.9	10	Active	200	37.2	1.54	0.07	7.7	Active	13.2	Active	18.1	800	16.5	Active	17.97	99.1	Active	35.5	Activity (Huh-7 [20]): 0.16%
